Experimental data published in ChEMBL document CHEMBL4270526, “A novel NAE/UAE dual inhibitor LP0040 blocks neddylation and ubiquitination leading to growth inhibition and apoptosis of cancer cells” (Eur J Med Chem, 2018).
pIC50: −log10 of the molar value. Active and inactive are the calls of the source. The rule behind the calls is not given here.

Assays:
K562 = experiment: Antiproliferative activity against human K562 cells after 48 hrs by CCK8 assay; format: functional, cell-based; settings: K562, 48 h
Outline: (§1)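 Cells seeded at 6 × 10^3 cells/well and left 12 h at 37 °C, 5% CO2. Medium then replaced with serial compound dilutions, bortezomib as positive control. After 48 h, CCK-8 added for 4 h and absorbance read at 450 nm. Three repeats; IC50 from normalized nonlinear regression of inhibition curves.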

HCT-116 = experiment: Antiproliferative activity against human HCT116 cells after 48 hrs by CCK8 assay; format: functional, cell-based; settings: HCT-116, 48 h; outline: as §1
BXPC-3 = experiment: Antiproliferative activity against human BxPC3 cells after 48 hrs by CCK8 assay; format: functional, cell-based; settings: BXPC-3, 48 h; outline: as §1
[1] = Antiproliferative activity against human LO2 cells after 48 hrs by CCK8 assay; format: cell-based, L02; settings: read-out: LC50
[2] = Selectivity index, ratio of IC50 for HUVEC to IC50 for human AGS cells; format: toxicity; settings: HUVEC versus AGS cells, read-out: Ratio IC50
[3] = molecular target: T1, NEDD8 activating enzyme (Homo sapiens) (UniProt Q8TBC4+Q13564); experiment: Inhibition of recombinant human NAE assessed as reduction in Ubc12-NEDD8 conjugation level pretreated for 10 mins followed by Mg2+ and ATP addition measured after 60 mins by Western blot analysis; format: protein-complex assay
Outline: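 Cell-free assay with recombinant human NAE 2.5 µM, NEDD8 250 µM and E2 Ubc12 50 µM (stock concentrations) plus inhibitor, preincubated 10 min at 37 °C. Reaction started with 10 mM Mg2+/ATP (stock), run 60 min at 37 °C, quenched with EDTA. Non-reducing 15% SDS-PAGE, Ubc12-NEDD8 thioester detected by western blot. No-ATP negative control.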

[4] = molecular target: T1, NEDD8 activating enzyme (Homo sapiens); experiment: Inhibition of NAE-mediated CRL neddylation in human AGS cells assessed as increase in p27 level up to 10 uM after 24 hrs by Western blot analysis; format: cell-based
Outline: (§2)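 AGS cells given 2, 4, 6, 8 or 10 μM compound or 0.1% DMSO for 24 h, washed in ice-cold PBS and lysed in RIPA on ice. Equal protein loads run by SDS-PAGE: non-reducing for NEDD8/SUMO/Ub conjugates, reducing for p27, NRF2, CDT1 and cleaved caspase-3. Blotted to PVDF with primary antibody overnight at 4 °C and HRP secondary, ECL detection, densitometry. Three repeats.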

[5] = molecular target: T1, NEDD8 activating enzyme (Homo sapiens); experiment: Inhibition of NAE-mediated CRL neddylation in human AGS cells assessed as increase in NRF2 level up to 10 uM after 24 hrs by Western blot analysis; format: cell-based; outline: as §2
[6] = molecular target: SUMO-activating enzyme (Homo sapiens) (UniProt Q9UBE0+Q9UBT2); experiment: Inhibition of SAE in human AGS cells assessed as reduction in […]-SUMO conjugation level at 2 to 10 uM after 24 hrs by Western blot analysis; format: cell-based; outline: as §2
[7] = molecular target: Protein kinase C alpha type (Homo sapiens) (UniProt P17252); experiment: Inhibition of PKCalpha (unknown origin) at 30 uM relative to control
[8] = molecular target: Aurora kinase A (Homo sapiens) (UniProt O14965); experiment: Inhibition of AurA (unknown origin) at 30 uM relative to control
[9] = molecular target: Serine/threonine-protein kinase B-raf (Homo sapiens) (UniProt P15056); experiment: Inhibition of B-raf (unknown origin) at 30 uM relative to control
[10] = molecular target: Cyclin-dependent kinase 1 (Homo sapiens) (UniProt P06493); experiment: Inhibition of CDK1 (unknown origin) at 30 uM relative to control
[11] = molecular target: Cyclin-dependent kinase 2/cyclin E1 (Homo sapiens) (UniProt P24864+P24941); experiment: Inhibition of CDK2/cyclin E (unknown origin) at 30 uM relative to control; format: protein-complex assay
[12] = molecular target: Serine/threonine-protein kinase PLK1 (Homo sapiens) (UniProt P53350); experiment: Inhibition of PLK (unknown origin) at 30 uM relative to control
AGS [13] = experiment: Induction of apoptosis in human AGS cells assessed as live cells at 4 uM after 36 hrs by Annexin-V-FITC/propidium iodide staining based flow cytometry (reference value: 92.84%); format: functional
AGS [14] = experiment: Induction of apoptosis in human AGS cells assessed as early apoptotic cells at 4 uM after 36 hrs by Annexin-V-FITC/propidium iodide staining based flow cytometry (reference value: 4.44%); format: functional
AGS [15] = experiment: Induction of apoptosis in human AGS cells assessed as late apoptotic cells at 4 uM after 36 hrs by Annexin-V-FITC/propidium iodide staining based flow cytometry (reference value: 1.71%); format: functional
AGS [16] = experiment: Induction of apoptosis in human AGS cells assessed as necrotic cells at 4 uM after 36 hrs by Annexin-V-FITC/propidium iodide staining based flow cytometry (reference value: 1.01%); format: functional
AGS [17] = experiment: Induction of apoptosis in human AGS cells assessed as live cells at 6 uM after 36 hrs by Annexin-V-FITC/propidium iodide staining based flow cytometry (reference value: 92.84%); format: functional
AGS [18] = experiment: Induction of apoptosis in human AGS cells assessed as early apoptotic cells at 6 uM after 36 hrs by Annexin-V-FITC/propidium iodide staining based flow cytometry (reference value: 4.44%); format: functional
AGS [19] = experiment: Induction of apoptosis in human AGS cells assessed as necrotic cells at 6 uM after 36 hrs by Annexin-V-FITC/propidium iodide staining based flow cytometry (reference value: 1.01%); format: functional
AGS [20] = experiment: Induction of apoptosis in human AGS cells assessed as early apoptotic cells at 8 uM after 36 hrs by Annexin-V-FITC/propidium iodide staining based flow cytometry (reference value: 4.44%); format: functional
AGS [21] = experiment: Induction of apoptosis in human AGS cells assessed as live cells at 10 uM after 36 hrs by Annexin-V-FITC/propidium iodide staining based flow cytometry (reference value: 92.84%); format: functional
AGS [22] = experiment: Induction of apoptosis in human AGS cells after 36 hrs by Annexin-V-FITC/propidium iodide staining based flow cytometry; format: functional, cell-based
AGS [23] = experiment: Cell cycle arrest in human AGS cells assessed as accumulation at G1 phase at 4 uM after 4 to 48 hrs by propidium iodide staining based flow cytometry (reference value: 22.82%); format: functional
Outline: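 AGS cells seeded at 1 × 10^5/well and attached 24 h at 37 °C, 5% CO2. Exposed to 4 μM compound for varying times, then fixed in 70% ethanol at −20 °C overnight. Stained with PI/RNase buffer 15–20 min in the dark; 20000 cells per sample read by flow cytometry (488 nm excitation, FL-3 630 nm). Three repeats.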

AGS [24] = experiment: Synergistic antiproliferative activity against human AGS cells assessed as combination index constant at 1 uM after 48 hrs in presence of 7.5 nM BTZ by CCK8 assay; format: functional
Outline: (§3)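 AGS cells at 6×10^3/well attached for 12 h, then exposed for 48 h to compound, bortezomib, or both at set concentrations. CCK-8 added for 4 h, then OD read at 450 nm. Inhibition rates E used for q = E(combo)/(E1+E2−E1×E2). Triplicate experiments.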

AGS [25] = experiment: Synergistic antiproliferative activity against human AGS cells assessed as combination index constant at 1.25 uM after 48 hrs in presence of 10 nM BTZ by CCK8 assay; format: functional; outline: as §3

Sequence of Serine/threonine-protein kinase B-raf (Homo sapiens) (P15056 whole entry): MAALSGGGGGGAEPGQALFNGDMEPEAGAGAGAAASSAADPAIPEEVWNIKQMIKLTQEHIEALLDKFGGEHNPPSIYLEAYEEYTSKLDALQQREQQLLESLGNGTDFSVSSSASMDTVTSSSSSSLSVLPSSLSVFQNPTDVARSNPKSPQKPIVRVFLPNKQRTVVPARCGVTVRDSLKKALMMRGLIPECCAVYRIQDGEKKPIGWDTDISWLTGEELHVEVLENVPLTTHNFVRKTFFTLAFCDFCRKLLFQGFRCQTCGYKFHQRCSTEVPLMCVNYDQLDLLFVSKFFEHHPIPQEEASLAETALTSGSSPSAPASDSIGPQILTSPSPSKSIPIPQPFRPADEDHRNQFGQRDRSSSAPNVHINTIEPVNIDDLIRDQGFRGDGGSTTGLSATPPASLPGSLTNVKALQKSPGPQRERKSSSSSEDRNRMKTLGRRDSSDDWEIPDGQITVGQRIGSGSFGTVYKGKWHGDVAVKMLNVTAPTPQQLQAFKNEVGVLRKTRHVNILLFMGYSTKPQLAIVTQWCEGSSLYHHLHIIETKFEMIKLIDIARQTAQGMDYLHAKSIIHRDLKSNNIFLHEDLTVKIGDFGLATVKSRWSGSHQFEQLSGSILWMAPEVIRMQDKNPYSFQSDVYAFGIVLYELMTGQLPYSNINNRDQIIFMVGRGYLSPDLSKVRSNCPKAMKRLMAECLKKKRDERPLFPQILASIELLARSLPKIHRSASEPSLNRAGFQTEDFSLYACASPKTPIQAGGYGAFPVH
Sequence of Serine/threonine-protein kinase PLK1 (Homo sapiens) (P53350 whole entry): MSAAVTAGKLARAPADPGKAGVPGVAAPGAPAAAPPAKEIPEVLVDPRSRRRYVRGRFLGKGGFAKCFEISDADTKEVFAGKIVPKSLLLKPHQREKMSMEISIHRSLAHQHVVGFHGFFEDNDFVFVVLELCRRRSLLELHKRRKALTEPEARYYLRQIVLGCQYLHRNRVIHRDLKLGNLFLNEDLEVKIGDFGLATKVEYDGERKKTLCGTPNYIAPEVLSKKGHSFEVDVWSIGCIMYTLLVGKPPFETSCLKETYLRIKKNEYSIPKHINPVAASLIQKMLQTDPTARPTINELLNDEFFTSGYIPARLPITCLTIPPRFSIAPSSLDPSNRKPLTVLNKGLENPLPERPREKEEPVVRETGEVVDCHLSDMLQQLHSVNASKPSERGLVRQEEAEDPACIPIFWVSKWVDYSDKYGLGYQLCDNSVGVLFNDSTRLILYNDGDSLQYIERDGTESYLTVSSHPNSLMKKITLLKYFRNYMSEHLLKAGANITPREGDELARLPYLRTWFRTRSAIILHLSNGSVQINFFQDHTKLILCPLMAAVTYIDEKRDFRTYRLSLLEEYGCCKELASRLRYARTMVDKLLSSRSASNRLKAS
Sequence of Aurora kinase A (Homo sapiens) (O14965 whole entry): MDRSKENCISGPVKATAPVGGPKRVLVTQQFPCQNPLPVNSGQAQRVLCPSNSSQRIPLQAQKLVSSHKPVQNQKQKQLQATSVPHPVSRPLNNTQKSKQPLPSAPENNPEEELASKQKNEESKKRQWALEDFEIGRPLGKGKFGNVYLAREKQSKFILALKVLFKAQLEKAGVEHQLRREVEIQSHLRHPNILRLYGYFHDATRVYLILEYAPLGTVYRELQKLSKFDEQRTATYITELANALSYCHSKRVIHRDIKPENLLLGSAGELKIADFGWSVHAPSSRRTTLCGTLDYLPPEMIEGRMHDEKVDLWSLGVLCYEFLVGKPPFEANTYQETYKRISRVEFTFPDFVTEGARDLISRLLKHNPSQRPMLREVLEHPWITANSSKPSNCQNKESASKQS
Sequence of Cyclin-dependent kinase 1 (Homo sapiens) (P06493 whole entry, looked up): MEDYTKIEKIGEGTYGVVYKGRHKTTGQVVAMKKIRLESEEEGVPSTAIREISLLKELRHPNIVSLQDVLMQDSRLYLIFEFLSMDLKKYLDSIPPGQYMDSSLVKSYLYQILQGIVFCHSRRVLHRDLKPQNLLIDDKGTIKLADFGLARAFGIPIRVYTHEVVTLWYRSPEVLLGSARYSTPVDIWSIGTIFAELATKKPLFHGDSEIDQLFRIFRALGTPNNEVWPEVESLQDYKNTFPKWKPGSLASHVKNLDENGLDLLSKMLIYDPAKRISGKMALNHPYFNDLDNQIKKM

Compound: O=c1cc(-c2ccc(-c3ccccc3)cc2)c2ccc(N3CCC(NCCc4ccccc4)CC3)cc2o1
- pIC50 (K562): 5.61
- pIC50 (HCT-116): 5.88
- pIC50 (BXPC-3): 5.55
- CC50 at 48 h [1]: 13.5 µM
- selectivity ratio [2]: 14 to 18
- inhibition [3]: Dose-dependent effect
- inhibition [4]: Active
- inhibition [5]: Active
- inhibition [6]: inactive
- inhibition [7]: 11.5%
- inhibition [8]: 6.03%
- inhibition [9]: 1.75%
- inhibition [10]: -1.18%
- inhibition [11]: 4.57%
- inhibition [12]: 5.58%
- Activity (AGS [13]): 80.7%
- Activity (AGS [14]): 7.77%
- Activity (AGS [15]): 10.51%
- Activity (AGS [16]): 1.03%
- Activity (AGS [17]): 14.99%
- Activity (AGS [18]): 45.91%
- Activity (AGS [19]): 3.33%
- Activity (AGS [20]): 50.39%
- Activity (AGS [21]): 7.4%
- Activity (AGS [22]): Dose-dependent effect
- Activity (AGS [23]): 48.88%
- CI (AGS [24]): 1.13
- CI (AGS [25]): 1.75
